Assay results: PubChem BioAssay AID504650 (Molecular Libraries Program, Specialized Chemistry Center, …, 2011)
Activity calls are given as the source filed them.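 Rule for the calls: active = IC50 at or below 10 µM; inactive = the rest.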

Biological target: Transitional endoplasmic reticulum ATPase (Homo sapiens) (UniProt P55072)
Test: VCP ATP hydrolysis inhibition, purified enzyme – biochemical, dose response, round 3, SAR follow-up (AID 504650)
Conditions: purified p97 ATPase, Kinase-Glo luminescence
Summary of the method: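 Also added: ATP substrate, 500 µM stock; Assay system: human p97 ATPase protein; Buffer or medium: Tris pH 7.4 buffer with MgCl2, EDTA; Signal: Kinase-Glo Plus luminescence measuring residual ATP; Measure: IC50 from fit of percent remaining activity versus compound concentration; Incubation: 10 min room-temperature enzyme–compound preincubation, 30 min 37 °C ATP reaction.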

Transitional endoplasmic reticulum ATPase (Homo sapiens), sequence (P55072 whole entry, looked up): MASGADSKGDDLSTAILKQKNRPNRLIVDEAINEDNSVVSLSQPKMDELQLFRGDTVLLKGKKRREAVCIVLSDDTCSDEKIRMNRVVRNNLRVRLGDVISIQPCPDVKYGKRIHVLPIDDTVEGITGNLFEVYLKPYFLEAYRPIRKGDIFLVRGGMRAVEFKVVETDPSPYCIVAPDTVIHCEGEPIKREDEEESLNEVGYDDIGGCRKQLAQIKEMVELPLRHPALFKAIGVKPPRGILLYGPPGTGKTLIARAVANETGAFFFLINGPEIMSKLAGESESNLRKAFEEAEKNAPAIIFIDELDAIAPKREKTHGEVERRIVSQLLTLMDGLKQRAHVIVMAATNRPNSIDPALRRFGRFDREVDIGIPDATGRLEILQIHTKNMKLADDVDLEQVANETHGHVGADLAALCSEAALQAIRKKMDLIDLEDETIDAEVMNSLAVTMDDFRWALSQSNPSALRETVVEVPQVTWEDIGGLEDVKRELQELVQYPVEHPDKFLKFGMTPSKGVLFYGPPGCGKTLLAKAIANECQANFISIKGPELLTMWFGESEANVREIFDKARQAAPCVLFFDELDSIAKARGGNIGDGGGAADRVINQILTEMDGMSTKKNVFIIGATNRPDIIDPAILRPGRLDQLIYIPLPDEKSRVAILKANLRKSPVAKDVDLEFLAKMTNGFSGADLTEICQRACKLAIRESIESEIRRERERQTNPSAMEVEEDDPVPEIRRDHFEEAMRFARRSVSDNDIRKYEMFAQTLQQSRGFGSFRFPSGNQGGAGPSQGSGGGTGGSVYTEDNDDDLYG

Compound | IC50
COc1cccc2c(NCc3ccccc3)nc(-n3c(N)nc4ccccc43)nc12 | 110 nM
c1ccc(CNc2ccnc(N3CCOc4ccccc43)n2)cc1 | 2900 nM
COc1cccc2c(NCc3ccccc3)nc(N3CCNc4ccccc43)nc12 | 900 nM
COc1cccc2c(NCc3ccccc3)nc(N(C)Cc3ccccc3)nc12 | 7000 nM
CCCCOc1cccc2c(NCc3ccccc3)nc(N3CCOc4ccccc43)nc12 | 2630 nM
c1ccc2c(c1)OCCN2c1nc(N2CCOc3ccccc32)c2ccccc2n1 | > 30000 nM (inactive)
Nc1nc2ccccc2n1-c1nc2c(c(NCc3ccccc3)n1)CCCC2 | 50 nM
COc1cccc2c(NCc3ccccc3)nc(NCc3cccs3)nc12 | 1700 nM
COc1cccc2c(NCc3ccccc3)nc(N3CCN(C(C)=O)CC3)nc12 | > 30000 nM (inactive)
c1ccc(CNc2nc(N3CCc4ccccc4C3)nc3ccccc23)cc1 | inactive
COc1cccc2c(NCc3cccs3)nc(N3CCOc4ccccc43)nc12 | 1200 nM
COc1cccc2c(NCc3ccccc3)nc(N3CCOCC3)nc12 | inactive
COc1cccc2c(NCc3ccccc3)nc(Nc3nc4ccccc4n3C)nc12 | 300 nM
CC(C)Nc1nc(Nc2cccc(Cl)c2)nc2ccccc12 | > 30000 nM (inactive)
COc1cccc2c(NCc3ccc(O)cc3)nc(N3CCOc4ccccc43)nc12 | 2400 nM
CN(c1ccccc1)c1nc(NCc2ccccc2)c2ccccc2n1 | > 30000 nM (inactive)
COCCOc1cccc2c(NCc3ccccc3)nc(N3CCOc4ccccc43)nc12 | 600 nM
COc1cccc2c(NCc3ccccc3)nc(NC(C)c3ccccc3)nc12 (stereo unspecified) | inactive

Compound | IC50
COc1cccc2c(NCc3ccccc3)nc(Nc3cc(C)cc(F)c3)nc12 | 1500 nM
COc1cccc2c(NCc3ccccc3)nc(N3CCOc4ccccc43)nc12 | 200 nM
CCN(CC)CCOc1cccc2c(NCc3ccccc3)nc(N3CCOc4ccccc43)nc12 | 400 nM
COc1cccc2c(NCc3ccccc3)nc(-n3c(N)nc4cc(Cl)ccc43)nc12 | 700 nM
COc1cccc2c(NCC3CCCCC3)nc(N3CCOc4ccccc43)nc12 | 7400 nM
COc1cccc2c(NCc3ccccn3)nc(N3CCOc4ccccc43)nc12 | inactive
COc1cccc2c(NCc3ccc(F)cc3)nc(N3CCOc4ccccc43)nc12 | 1900 nM
Nc1nc2ccccc2n1-c1nccc(NCc2ccccc2)n1 | 2800 nM
COc1cccc2c(NCc3ccccc3)nc(-n3c(N)nc4cc(Br)ccc43)nc12 | 800 nM
c1ccc(CNc2nc(N3CCOc4ccccc43)nc3ccsc23)cc1 | 400 nM
COc1cccc2c(NCc3ccccc3)nc(Nc3ccccc3O)nc12 | 2600 nM
COc1cccc2c(NCc3ccccc3)nc(-n3c(N)nc4c(C)cccc43)nc12 | 45 nM
COc1cccc2c(NCc3ccccc3)nc(-n3c(=O)oc4ccccc43)nc12 | 110 nM
COc1ccc(-c2cccc3c(NCc4ccccc4)nc(N4CCOc5ccccc54)nc23)cc1 | 1100 nM
COc1cccc2c(NCc3ccccc3)nc(Nc3nc4ccccc4s3)nc12 | 500 nM
COc1cccc2c(NCc3ccccc3)nc(NC(=O)Nc3ccccc3)nc12 | > 30000 nM (inactive)
COc1cccc2c(NCc3ccccc3)nc(-n3c(N)nc4cc(C)c(C)cc43)nc12 | 2000 nM

Further lines, results first:

IC50 | Compound
4600 nM | COc1cccc2c(NCc3ccccc3O)nc(N3CCOc4ccccc43)nc12
5400 nM | COc1cccc2c(NCc3ccccc3)nc(NCC3CCCCC3)nc12
240 nM | COc1cccc2c(NCc3ccccc3)nc(-n3c(N)nc4cc(C)ccc43)nc12
170 nM | OCCOc1cccc2c(NCc3ccccc3)nc(N3CCOc4ccccc43)nc12
1100 nM | Cc1nc(N2CCOc3ccccc32)nc(NCc2ccccc2)c1C
480 nM | COc1ccc2c(c1)nc(N)n2-c1nc(NCc2ccccc2)c2cccc(OC)c2n1
inactive | COc1cccc2c(NCc3ccccc3)nc(NCc3cncs3)nc12
2700 nM | COc1cccc2c(NCc3ccccc3)nc(N3CCN(C(C)=O)c4ccccc43)nc12
3300 nM | COc1cccc2c(NCc3ccccc3)nc(-n3cnc4ccccc43)nc12
110 nM | Nc1nc2ccccc2n1-c1nc(NCc2ccccc2)c2ccccc2n1
3500 nM | c1ccc(CNc2nc(N3CCOc4ccccc43)nc3c(-c4ccccc4)cccc23)cc1
500 nM | COc1cccc2c(NCc3ccccc3)nc(Nc3cccc(Cl)c3)nc12
1200 nM | Oc1cccc2c(NCc3ccccc3)nc(N3CCOc4ccccc43)nc12
400 nM | N#CCOc1cccc2c(NCc3ccccc3)nc(N3CCOc4ccccc43)nc12
> 30000 nM (inactive) | COc1cccc2c(NCc3ccccn3)nc(N3CCNc4ccccc43)nc12
520 nM | COc1cccc2c(NCc3ccccc3)nc(Nc3cccc(F)c3)nc12
80 nM | COc1cccc2c(NCc3ccccc3)nc(-n3c(N)nc4cc(F)ccc43)nc12
3100 nM | COc1cccc2c(NCc3ccccc3)nc(N3CCN(C)c4ccccc43)nc12
110 nM | c1ccc(CNc2nc(N3CCOc4ccccc43)nc3c2CCCC3)cc1
> 30000 nM (inactive) | COc1cccc2c(NCc3ccccc3)nc(N3CCN(C)CC3)nc12
> 30000 nM (inactive) | Clc1ccccc1-c1nc(N2CCCc3ccccc32)c2ccccc2n1
